ADAM17 inh: ADAM17 inhibitors, primary screen, biochemical, QFRET; Disintegrin and metalloproteinase domain-containing protein 17 (Homo sapiens), P78536; recombinant ADAM17, EDANS/DABCYL FRET peptide cleavage; inhibition, % at 6.95 µM; 370,000 tested, 0.83% active;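 active = inhibition above the mean of compounds lying between control limits plus 3 SD, set per campaign, cut at about 8.5% in these data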;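 also: 0% = DMSO-only wells as the low control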
ADAM10 inh: human ADAM10 inhibitors, primary screen, biochemical, QFRET, HTS; Disintegrin and metalloproteinase domain-containing protein 10 (Homo sapiens), O14672; recombinant ADAM10, EDANS/DABCYL FRET peptide cleavage, 3 h; inhibition, % at 7 µM; 370,000 tested, 0.62% active;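 active = inhibition above a per-campaign cutoff equal to the mean of compounds falling between control-based bounds plus 3 SD, cut at about 20% in these data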;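 also: 0% = DMSO wells while the 100% control is not disclosed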
FAS TE block: FAS thioesterase domain inhibitors, primary screen, biochemical, fluorescence intensity, uHTS; Fatty acid synthase (Homo sapiens), P49327; recombinant FAS-TE, OMFH fluorogenic substrate, fluorescence endpoint; inhibition, % at 15 µM; 360,000 tested, 0.67% active; AID 602261, 2012;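 active = compounds whose normalised, plate-corrected inhibition of enzyme fluorescence in the single-dose primary screen is 50% or more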;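 also: 0% = DMSO with enzyme and 100% = substrate without enzyme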
SENP1 FRET inh: human SENP1 catalytic domain inhibitors, primary screen, biochemical, FRET, uHTS; Sentrin-specific protease 1 (Homo sapiens), Q9P0U3; recombinant SENP1 catalytic domain, CyPet-SUMO1-YPet FRET cleavage; inhibition, % at 10 µM; 360,000 tested, 0.21% active; AID 624204, 2012;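 active = inhibition at least 30% at 10 µM, raw YFP signal under a set limit, fluorescence ratio 0.5 to 1.5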;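 also: 0% = enzyme with DMSO and 100% = no enzyme wells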
Target sequence (Q9P0U3 419-644 limits assumed): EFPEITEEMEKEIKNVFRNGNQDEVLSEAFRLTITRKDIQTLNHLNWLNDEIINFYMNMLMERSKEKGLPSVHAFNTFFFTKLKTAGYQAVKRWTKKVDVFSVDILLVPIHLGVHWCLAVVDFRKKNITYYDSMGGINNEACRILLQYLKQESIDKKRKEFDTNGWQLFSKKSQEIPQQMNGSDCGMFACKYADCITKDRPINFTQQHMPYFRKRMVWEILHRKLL
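system = hSENP1 catalytic domain, recombinant | reagent = SFCypet-SUMO1-SFYpet substrate at 25 nM | doses = one dose per compound, 10 µM, 0.5% DMSO | incubation = enzyme reaction for 50 min at room temperature, dark | measured by = FRET, CFP and YFP emission | controls = no-enzyme low, enzyme-DMSO high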
ADAM10 confirm: human ADAM10 inhibitors, confirmation, biochemical, QFRET, triplicate; ADAM10 QFRET peptide cleavage, EDANS fluorescence; 2,100 tested, 1% active; shares compounds with ADAM10 inh; AID 743208, 2013; inhibition, % at 6.95 µM;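 active = inhibition above about 20% chosen separately for each screening run, limit read from the data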;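 also: 0% = DMSO wells and 100% = marimastat wells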
ADAM17 counter: ADAM17 inhibitors, counter-screen for ADAM10 exosite inhibitor project, biochemical, QFRET, high throughput; 2,100 tested, 0.5% active; shares compounds with ADAM10 inh; inhibition, % at 6.95 µM; ADAM17 QFRET peptide cleavage, EDANS fluorescence;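 active = mean triplicate inhibition above the solvent-only control wells' mean plus 3 SD, cut at about 12% in these data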;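 also: 0% = DMSO wells and 100% = marimastat wells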
ADAM10 counter: ADAM10 inhibitors, counter-screen for ADAM17 exosite inhibitor project, biochemical, FRET, human ADAM10 | shares compounds with ADAM17 inh | recombinant ADAM10, EDANS/DABCYL FRET peptide cleavage, 3 h | inhibition, % at 6.95 µM | 2,900 tested, 47% active | AID 743256, 2014;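 active = mean inhibition over the triplicate runs exceeds the activity threshold set in the earlier primary screen, cut at about 20% in these data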;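 also: 0% = DMSO wells and 100% = marimastat wells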
ADAM17 confirm: ADAM17 inhibitors, hit retest, confirmation, biochemical, QFRET peptide cleavage; recombinant ADAM17, EDANS/DABCYL QFRET peptide cleavage; 2,900 tested, 65% active; shares compounds with ADAM17 inh; inhibition, % at 6.95 µM;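 active = mean inhibition across replicates above the hit cutoff set in the primary screen, cut at about 8.5% in these data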;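 also: 0% = DMSO wells and 100% = marimastat wells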
An asterisk follows results filed as active; . = not tested or not shown. This is a sample that favours compounds with a hit; in the whole collection about 1.9% have one here.

SMILES	ADAM17 inh	ADAM10 inh	FAS TE block	SENP1 FRET inh	ADAM10 confirm	ADAM17 counter	ADAM10 counter	ADAM17 confirm
CCn1c2c(c3cc(OCC(C)C)ccc31)CCCC2=O	-10	-27	26	-20	.	.	.	.
CCOc1ccc(-n2c(SCC(=O)Nc3ccc4c(c3)OCCO4)nnc2-c2ccncc2)cc1	1	3	.	.	.	.	.	.
CCOC(=O)c1ccc(NC(=O)COC(=O)c2cccc(Oc3ccccc3)c2)cc1	13*	28*	26	1	9	3	27*	14*
CC(C)(C)c1ccc(S(=O)(=O)Nc2ccc(C(O)(C(F)(F)F)C(F)(F)F)cc2)cc1	27*	62*	44	1	3	1	54*	31*
CCCCCCCC/C=C\CCCCCCCC(=O)NCCc1ccc(O)c(O)c1	13*	28*	-7	-1	5	3	26*	17*
CCn1c(-c2csc3c2CCCC3)n[nH]c1=S	-6	18	-1	-1	.	.	.	.
CC(=NNC(=O)CSc1nnc(-c2ccc(C(C)(C)C)cc2)n1-c1ccccc1)c1cccc2ccccc12	8.9*	23*	.	.	14	4	17	13*
CN(CC(=O)Nc1cccc(F)c1)CC(=O)Nc1cccc(S(=O)(=O)N2CCCCCC2)c1	16*	36*	20	3	1	0	23*	14*
Cc1cc(NS(=O)(=O)c2ccc(NC(=O)CSc3nnc(-c4ccncc4)n3Cc3ccco3)cc2)nc(C)n1	-5	-9	.	.	.	.	.	.
N#CC1=C(N)NC(SCC(=O)Nc2ccc(Br)cc2)=C(C#N)C12CCCCC2	11*	22*	26	-3	3	2	30*	20*
CC(=O)N1CCc2cc(S(=O)(=O)NCCC(=O)NCc3ccc(Cl)cc3)ccc21	0	1	.	.	.	.	.	.
Cc1cc(NC(=O)CS(=O)(=O)c2cn(Cc3cccc(Br)c3)c3ccccc23)no1	10*	24*	11	-1	3	1	8	8.7*
CC(=O)n1cc([C@@H]2C=C(C(=O)Nc3ccccc3)O[C@H](OCc3ccc(CO)cc3)C2)c2ccccc21	8.9*	31*	23	-3	7	3	13	14*
C#CCNC(=O)C[C@@H]1C[C@@](CCC(=O)OCC)(C(=O)OCC)C2=CCCCN2C1=O	-4	-5	.	.	.	.	.	.
CCCCCCCCNS(=O)(=O)/C=C/c1ccccc1CNC(=O)OC(C)(C)C	11*	21*	.	.	12	3	31*	15*
COC(=O)[C@]12C[C@H](CC(=O)NCc3cccc4ccccc34)C(=O)N(Cc3ccccc3)C1=C[C@H](C(C)(C)C)O[C@@H]2C	5	12	.	.	.	.	.	.
C[C@H](NC(=O)c1nc[nH]c1C(=O)N[C@@H](C)C(=O)OCc1ccccc1)C(=O)OCc1ccccc1	-1	4	14	1	.	.	.	.
CC(O)(c1ccccc1)c1nc(-c2cc3ccccc3o2)cs1 (configuration not stated)	8.7*	26*	24	2	13	4	30*	15*
O[C@H](COc1cccc(F)c1)CN1CCC(C(O)(c2ccccc2)c2ccccc2)CC1	-1	1	.	.	.	.	.	.
O=C(NN=Cc1ccc(O)cc1)c1cc(-c2ccc(Cl)cc2)n[nH]1	-1	-6	.	.	.	.	.	.
O=C(COC(=O)c1ccccn1)Nc1ccc(S(=O)(=O)N2CCOCC2)cc1	-5	-6	-3	0	.	.	.	.
O=C(Cn1nnc(-c2ccncc2)n1)Nc1ccc(Cl)cc1	4	8	.	.	.	.	.	.
C=CCN1C(=O)c2n[nH]c(COC)c2C1c1ccc(F)cc1 (configuration not stated)	-5	-6	.	.	.	.	.	.
O=C(Nc1ccccc1)C1=C[C@@H](c2ccc(C(F)(F)F)cc2)C[C@@H](OCc2ccc(CO)cc2)O1	11*	27*	28	2	7	3	13	10*
O=C(Nc1nc2ncccn2c1-c1ccccc1)c1ccccc1	-52	-162	.	.	.	.	.	.
SMILES	ADAM17 inh	ADAM10 inh	FAS TE block	SENP1 FRET inh	ADAM10 confirm	ADAM17 counter	ADAM10 counter	ADAM17 confirm
COC(=O)CCN(Cc1ccc(OC)cc1OC)S(=O)(=O)c1ccccc1Br	4	9	.	.	.	.	.	.
COc1ccc(N=Nc2nc(-c3ccccc3)c(-c3ccccc3)[nH]2)cc1	9.2*	24*	28	37*	9	3	32*	15*
COC(=O)C(NC(=O)c1ccc(F)cc1)(Nc1ncc(S(=O)(=O)c2ccc([N+](=O)[O-])cc2)s1)C(F)(F)F (configuration not stated)	1	-4	35	1	.	.	.	.
CN(CCCOC(=O)c1cc2ccccc2o1)C1CN(Cc2cn(Cc3ccccc3C(F)(F)F)nn2)S(=O)(=O)C1 (configuration not stated)	-3	-4	.	.	.	.	.	.
CCOC(=O)C1=CCN(S(=O)(=O)c2ccccc2)C1c1ccc(C)cc1 (configuration not stated)	-2	-7	26	2	.	.	.	.
COc1ccc(C(c2nnnn2Cc2ccccc2)N2CCN(C/C=C/c3ccccc3)CC2)cc1 (configuration not stated)	12*	24*	18	-7	1	1	17	11*
Cc1ccc(S(=O)(=O)N2CCN(C(=O)COC(=O)c3nc(Cl)ccc3Cl)CC2)c(C)c1	-2	-6	11	0	.	.	.	.
CCOC(=O)[C@@]12CCCC3=C1N(CCC3)C(=O)[C@H]2CC(=O)NCC12CC3CC(CC(C3)C1)C2	-4	-3	.	.	.	.	.	.
O=C(NCc1ccccc1)C1=C[C@H](c2ccc(Br)cc2)C[C@H](OCc2ccc(CO)cc2)O1	9.9*	21*	15	-1	12	4	28*	18*
Cc1ccc(NC(=O)CSc2nn(-c3ccc(Cl)cc3)c(=S)s2)cc1S(=O)(=O)N(C)C	9.8*	25*	28	2	9	3	28*	20*
CCn1c2ccccc2c2cc(NS(=O)(=O)c3ccccc3C)ccc21	9.4*	25*	25	8	6	3	21*	12*

Bioassay records from PubChem.
